Laboratory results: ChEMBL document CHEMBL3739300, “Chemical Constituents from the Fruiting Bodies of Hexagonia apiaria and Their Anti-inflammatory Activity” (J Nat Prod, 2015)
The source made the active and inactive calls. The calls are words filed in the database; no cut-off is given here.

Columns and labels:
Format in all cases: functional, cell-based
[1] = Antiinflammatory activity in human neutrophils assessed as inhibition of FMLP/CB-induced superoxide anion generation by spectrophotometry; conditions: Neutrophil
Method in brief: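 Neutrophils from healthy donors (20−30 y) isolated by dextran sedimentation, Ficoll (1.077 g/mL) centrifugation and hypotonic lysis, kept in Ca2+-free HBSS pH 7.4 at 4 °C. Cells (6 × 10^5/mL) with 0.5 mg/mL ferricytochrome c and 1 mM Ca2+, 37 °C 2 min, drug or 0.1% DMSO 5 min. Stimulated with 100 nM FMLP after 1 μg/mL cytochalasin B, 3 min. SOD-inhibitable (100 U/mL) absorbance at 550 nm; IC50, n = 3−4.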

[2] = (§1) Antiinflammatory activity in human neutrophils assessed as inhibition of FMLP/CB-induced elastase release; conditions: Neutrophil
Method in brief: (§2)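 Donor neutrophils (isolated by dextran, Ficoll, hypotonic lysis; Ca2+-free HBSS pH 7.4) at 6 × 10^5/mL with 100 μM MeO-Suc-Ala-Ala-Pro-Val-p-nitroanilide. Equilibrated 37 °C 2 min, drug or 0.1% DMSO vehicle 5 min, then activated with 100 nM FMLP plus 0.5 μg/mL cytochalasin B. Absorbance at 405 nm monitored continuously; percent of FMLP/CB-activated drug-free control; IC50, n = 3−4.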

Neutrophil = experiment: as §1; method in brief: as §2

Row | SMILES | IC50 [1] [µM] | IC50 [2] [µM] | inhibition (Neutrophil)
1 | O=c1cc(N2CCOCC2)oc2c(-c3ccccc3)cccc12 [LY-294002] | 0.4 | 1.5 | –
2 | CC1=C(C)C2(C[C@@H](C)[C@H]3[C@@H](C[C@@]4(C)C5=C(CC[C@]34C)[C@@]3(C)CC[C@@H](O)C(C)(C)[C@@H]3CC5)O2)OC1=O (some centres not stated) | > 10 | – | inactive
3 | CC1=C(C)C2(C[C@@H](C)[C@H]3[C@@H](C[C@@]4(C)C5=C(CC[C@]34C)[C@@]3(C)CC[C@@H](OC(=O)CC(=O)O)C(C)(C)[C@@H]3CC5)O2)OC1=O (some centres not stated) | 1.9 | 4.3 | –
4 | C=C(CC[C@@H](C(=O)O)[C@H]1CC[C@@]2(C)C3=C(CC[C@]12C)[C@@]1(C)C[C@H](O)[C@H](O)C(C)(C)[C@@H]1CC3)C(C)C | 6 | > 10 | –
5 | COC(=O)CC(=O)O[C@@H]1CC[C@]2(C)C3=C(CC[C@H]2C1(C)C)[C@]1(C)C[C@H]2OC4(C[C@@H](C)[C@@H]2[C@@]1(C)CC3)OC(=O)C(C)=C4C (some centres not stated) | > 10 | – | inactive
6 | CC1=C(C)C2(C[C@@H](C)[C@H]3[C@@H](C[C@@]4(C)C5=C(CC[C@]34C)[C@@]3(C)CC[C@@H](O)[C@@](C)(C=O)[C@@H]3CC5)O2)OC1=O (some centres not stated) | > 10 | – | inactive
